Test results from ChEMBL document CHEMBL1143154, “Discovery of potent LPA2 (EDG4) antagonists as potential anticancer agents” (Bioorg Med Chem Lett, 2008).

Assays:
[1] = target: T1, Lysophosphatidic acid receptor 2 (Homo sapiens, UniProt Q9HBW0); test: Antagonist activity at LPA2 expressed in RH7777 cells with Gi4-protein and aequorin by calcium mobilization assay; assay type: functional, cell-based
Summary of the method: (§1)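 Rat hepatoma RH7777 cells transiently transfected with aequorin, chimeric Gi4-protein and the LPA receptor subtype (LPA1, LPA2 or LPA3). Inhibition of LPA-induced receptor activation read as Ca2+ flux by flash luminescence in 384-well format; IC50 in μM, n = 2.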

[2] = target: T2, Lysophosphatidic acid receptor 3 (Homo sapiens, UniProt Q9UBY5); test: Antagonist activity at LPA3 expressed in RH7777 cells with Gi4-protein and aequorin by calcium mobilization assay; assay type: functional, cell-based; summary of the method: as §1
T2 sequence (Q9UBY5 whole entry): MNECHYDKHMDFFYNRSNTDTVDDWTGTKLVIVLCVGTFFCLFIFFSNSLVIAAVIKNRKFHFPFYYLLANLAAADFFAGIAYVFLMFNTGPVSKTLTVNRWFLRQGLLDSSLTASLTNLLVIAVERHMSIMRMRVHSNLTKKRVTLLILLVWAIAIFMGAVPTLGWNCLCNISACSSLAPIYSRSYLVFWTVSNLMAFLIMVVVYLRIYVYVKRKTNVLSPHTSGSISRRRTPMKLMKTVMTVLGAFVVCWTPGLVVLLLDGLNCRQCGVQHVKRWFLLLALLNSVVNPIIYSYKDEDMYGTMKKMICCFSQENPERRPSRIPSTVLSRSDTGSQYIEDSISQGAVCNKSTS

[3] = target: Lysophosphatidic acid receptor 1 (Homo sapiens, UniProt Q92633); test: Antagonist activity at LPA1 expressed in RH7777 cells with Gi4-protein and aequorin by calcium mobilization assay; assay type: functional, cell-based; summary of the method: as §1
[4] = target: T1, Lysophosphatidic acid receptor 2; test: Inhibition of LPA2-mediated Erk activation in human HCT116 assessed as inhibition of LPA-induced erk phosphorylation
Summary of the method: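 HCT-116 cells at 90% confluence serum-starved 2 h, preincubated with compound at various concentrations 1 h at 37 °C, then stimulated with LPA 3 μM (HGF 30 ng/ml as counter-stimulus) for 12 min at 37 °C. Cells fixed, permeabilized, blocked 2 h; in-cell Western detection of p-Erk and total Erk simultaneously, p-Erk normalized to total Erk per well.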

HCT-116 = test: Inhibition of LPA-induced proliferation of human HCT116 cells after 24 hrs; assay type: functional, cell-based
Summary of the method: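 HCT-116 cells at 5000 cells/well in serum-free DMEM with 0.11% BSA. Test compound added at various concentrations, then LPA at a final 3 μM (HGF at a final 30 ng/ml as comparison stimulus). After 24 h incubation, viable cells measured by CellTiter-Glo luminescence.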

[5] = target: T1, Lysophosphatidic acid receptor 2; test: Antagonist activity at LPA2 assessed as inhibition of LPA-induced Ca2+ flux; assay type: functional; summary of the method: as §1

T1 sequence (Q9HBW0 whole entry): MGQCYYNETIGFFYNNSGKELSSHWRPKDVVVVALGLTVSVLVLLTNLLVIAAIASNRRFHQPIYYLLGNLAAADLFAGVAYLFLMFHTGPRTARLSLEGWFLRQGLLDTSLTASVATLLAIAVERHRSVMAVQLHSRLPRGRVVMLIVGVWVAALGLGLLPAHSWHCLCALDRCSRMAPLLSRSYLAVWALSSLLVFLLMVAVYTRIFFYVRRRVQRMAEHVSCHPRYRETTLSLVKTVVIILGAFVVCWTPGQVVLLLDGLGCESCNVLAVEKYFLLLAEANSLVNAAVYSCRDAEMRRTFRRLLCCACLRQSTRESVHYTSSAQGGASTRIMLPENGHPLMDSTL
Lysophosphatidic acid receptor 1, sequence (Q92633 whole entry): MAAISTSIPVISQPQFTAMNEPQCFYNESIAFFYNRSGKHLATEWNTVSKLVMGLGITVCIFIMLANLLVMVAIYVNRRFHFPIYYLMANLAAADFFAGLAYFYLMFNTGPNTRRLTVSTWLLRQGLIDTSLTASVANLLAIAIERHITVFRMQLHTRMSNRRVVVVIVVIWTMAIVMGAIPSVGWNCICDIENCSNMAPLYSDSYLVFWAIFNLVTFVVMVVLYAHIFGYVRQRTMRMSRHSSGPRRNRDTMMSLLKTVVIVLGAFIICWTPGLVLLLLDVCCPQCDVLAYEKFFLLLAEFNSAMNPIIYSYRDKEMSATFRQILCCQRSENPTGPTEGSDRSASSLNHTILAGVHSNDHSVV

SMILES | IC50 [1] [nM] | further results
COc1ccccc1N1CCN(CCNc2nc(C(F)(F)F)nc3ccccc23)CC1 | > 30000 | 
COc1ccccc1N1CCN(C[C@@H](C)Nc2nc(C(F)(F)F)nc3ccccc23)CC1 | > 30000 | 
Cc1csc2c(N[C@@H](C)CN3CCN(S(=O)(=O)c4ccc(Cl)c(Cl)c4)CC3)ncnc12 | 17 | IC50 [2]: > 50000 nM; IC50 [3]: > 50000 nM; Activity [4]: Dose-dependent effect; Activity (HCT-116): Dose-dependent effect
CC[C@@H](CN1CCN(c2ccccc2OC)CC1)Nc1nc(C(F)(F)F)nc2ccccc12 | > 30000 | 
COc1ccccc1N1CCN(CC(C)(C)Nc2nc(C(F)(F)F)nc3ccccc23)CC1 | > 30000 | 
COc1cc(OC)cc(C(=O)N(CCCc2ccccc2)Cc2ccc(Oc3ccccc3C(=O)O)cc2)c1 | > 50000 | IC50 [2]: 40 nM; IC50 [3]: > 50000 nM
CC(CN1CCN(c2ccc(F)cc2)CC1)Nc1nc(C2CC2)nc2ccccc12 (stereo not drawn) |  | IC50 [5]: 1700 nM
Cc1noc(-c2ccccc2)c1NC(=O)OC(C)c1ccccc1 (stereo not drawn) | > 50000 | IC50 [2]: 12000 nM; IC50 [3]: 50 nM

Continued by falling IC50 [1], values first:

IC50 [1] [nM] | SMILES | further results
6610 | CCCCS(=O)(=O)N1CCN(C[C@H](C)Nc2ncnc3c(C)csc23)CC1 | 
3200 | COc1ccccc1N1CCN(C[C@H](C)Nc2nc(C3CC3)nc3ccccc23)CC1 | 
1860 | Cc1csc2c(N[C@@H](C)CN3CCN(S(=O)(=O)Cc4ccccc4)CC3)ncnc12 | 
1300 | COc1ccccc1N1CCN(C[C@H](C)Nc2nc(C(F)(F)F)nc3ccccc23)CC1 | 
730 | Cc1ccccc1S(=O)(=O)N1CCN(C[C@H](C)Nc2ncnc3c(C)csc23)CC1 | 
730 | Cc1ccccc1N1CCN(C[C@H](C)Nc2nc(C(F)(F)F)nc3ccccc23)CC1 | 
310 | Cc1cccc(S(=O)(=O)N2CCN(C[C@H](C)Nc3ncnc4c(C)csc34)CC2)c1 | 
260 | Cc1ccccc1N1CCN(C[C@H](C)Nc2ncnc3c(C)csc23)CC1 | IC50 [2]: > 50000 nM; IC50 [3]: > 50000 nM
170 | Cc1ccc(S(=O)(=O)N2CCN(C[C@H](C)Nc3ncnc4c(C)csc34)CC2)cc1 | 
35 | Cc1csc2c(N[C@@H](C)CN3CCN(S(=O)(=O)c4cccc(Cl)c4)CC3)ncnc12 | 
